pIC50: −log10 of the molar value. In brackets after ≈: the same amount, converted by molar mass. Activity calls are given as the source filed them. No cut-off for these calls is given here.
What was measured:
[1] = target: Protein-tyrosine kinase 6 (Homo sapiens, UniProt Q13882); assay: Inhibition of BRK
BXPC-3 = assay: Antiproliferative activity against human BxPC3 cells assessed as cell growth inhibition; type: cell-based
T47D = assay: Antiproliferative activity against human T47D cells assessed as cell growth inhibition; type: cell-based
NCI-H441 = assay: Antiproliferative activity against human NCI-H441 cells assessed as cell growth inhibition; type: cell-based
HCT-15 = assay: Antiproliferative activity against human HCT15 cells assessed as cell growth inhibition; type: cell-based
[2] = Inhibition of PDGFR
[3] = AUC (0 to 24 hrs) in nude mouse at 30 mg/kg, po by LC-MS/MS analysis; type: ADME, organism-based; design: time < 24 hr, dose 30 mg/kg, route oral; conditions: plasma
Calu-6 [4] = assay: Antitumor activity against human Calu6 cells xenografted in BALB/c mouse assessed as tumor growth inhibition at 150 mg/kg, po qd for 11 days; type: functional, organism-based; design: dose 150 mg/kg
Outline: (§1)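 Female Balb/c nude mice carried s.c. flank Calu-6 xenografts, 5.0×10⁶ cells in Hanks' solution. At 200 mm³, mice were randomized into 4 groups (n = 5): vehicle, 150 mg/kg, sunitinib 80 mg/kg, or both. Each group dosed orally once daily for 11 days. Volume = 1/2 × long × short². Inhibition from volume change against control.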

HUVEC [5] = assay: Antiangiogenic activity in HUVEC assessed as inhibition of VEGF-induced cell proliferation after 4 days; type: functional, cell-based; conditions: Homo sapiens, 96 h
Outline: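 HUVECs maintained in RPMI1640 with 10% FCS, 50 μg/mL heparin and ECGS, then seeded at 3000 cells/well in RPMI1640 with 5% FCS and 20 ng/mL VEGF, with compound at serially diluted concentrations. Incubated at 37 °C, 5% CO₂. Read-out is Cell Counting Kit-8, absorbance at 450 nm. Inhibition = (1−T/C)×100 against untreated control.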

[6] = Apparent oral clearance in nude mouse at 30 mg/kg, po by LC-MS/MS analysis; type: ADME, organism-based; design: dose 30 mg/kg, route oral; conditions: in vivo
Outline: (§2)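 Female nude mice given single oral dose in DMSO/Cremophor EL/1% Tween 80 (1:1:8 v/v/v) by stomach sonde. Blood taken at 30 min, 1, 2, 4, 7 and 24 h (n = 2/time point). Plasma precipitated with CH3CN/MeOH plus internal standard, filtered, measured by LC-MS/MS (LLOQ 20 ng/mL). Parameters by non-compartmental analysis; CL given as CL/F.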

CWR22R = assay: Antiproliferative activity against human 22Rv1 cells assessed as cell growth inhibition; type: cell-based
HUVEC [7] = assay: Antiangiogenic activity in HUVEC co-cultured with fibroblasts assessed as inhibition of capillary-like tube formation at 4 uM after 11 days by microscopic staining method relative to control; type: functional; conditions: Homo sapiens, 264 h
Outline: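 Commercial co-culture kit of HUVEC and fibroblasts, given compound at final 4 or 20 μM and held at 37 °C, 5% CO₂ for 11 days. Tubes fixed with 70% ethanol and stained for CD31, then photographed under a microscope. Tube area quantified by image analysis and inhibition calculated against control taken as 100%.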

[8] = target: Cyclin-dependent kinase 1 (Homo sapiens, UniProt P06493); assay: Inhibition of CDK1
Cyclin-dependent kinase 1, sequence (P06493 whole entry): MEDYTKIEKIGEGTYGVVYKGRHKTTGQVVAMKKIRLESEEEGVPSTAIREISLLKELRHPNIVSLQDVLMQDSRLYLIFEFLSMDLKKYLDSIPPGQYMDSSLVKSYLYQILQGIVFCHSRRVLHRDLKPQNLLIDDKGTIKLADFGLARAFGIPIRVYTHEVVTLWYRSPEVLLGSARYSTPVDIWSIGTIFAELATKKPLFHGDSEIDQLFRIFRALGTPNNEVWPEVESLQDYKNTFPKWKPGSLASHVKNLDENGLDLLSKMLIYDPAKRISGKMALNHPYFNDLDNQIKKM

Calu-6 [9] = assay: Antitumor activity against human Calu6 cells xenografted in BALB/c mouse assessed as tumor growth inhibition at 150 mg/kg, po qd for 11 days in presence of sunitinib; type: functional, organism-based; design: dose 150 mg/kg; outline: as §1
CCRF-CEM = assay: Antiproliferative activity against human CCRF-CEM cells assessed as cell growth inhibition; type: cell-based
Calu-6 [10] = assay: Antiproliferative activity against human Calu6 cells assessed as cell growth inhibition; type: cell-based
IGROV-1 = assay: Antiproliferative activity against human IGROV1 cells assessed as cell growth inhibition; type: cell-based
NCI-N87 = assay: Antiproliferative activity against human NCI-N87 cells assessed as cell growth inhibition; type: cell-based
[11] = target: Cyclin-dependent kinase 2 (Homo sapiens, UniProt P24941); assay: Inhibition of CDK2
[12] = Antiproliferative activity against human Huh1 cells assessed as cell growth inhibition; type: cell-based; conditions: HuH-1
[13] = Oral bioavailability in nude mouse at 30 mg/kg by LC-MS/MS analysis; type: ADME, organism-based; conditions: in vivo; outline: as §2
[14] = Inhibition of PKA
Focal adhesion kinase 1 = Focal adhesion kinase 1 (Homo sapiens, UniProt Q05397); assay: Inhibition of FAK
Focal adhesion kinase 1, sequence (Q05397 whole entry): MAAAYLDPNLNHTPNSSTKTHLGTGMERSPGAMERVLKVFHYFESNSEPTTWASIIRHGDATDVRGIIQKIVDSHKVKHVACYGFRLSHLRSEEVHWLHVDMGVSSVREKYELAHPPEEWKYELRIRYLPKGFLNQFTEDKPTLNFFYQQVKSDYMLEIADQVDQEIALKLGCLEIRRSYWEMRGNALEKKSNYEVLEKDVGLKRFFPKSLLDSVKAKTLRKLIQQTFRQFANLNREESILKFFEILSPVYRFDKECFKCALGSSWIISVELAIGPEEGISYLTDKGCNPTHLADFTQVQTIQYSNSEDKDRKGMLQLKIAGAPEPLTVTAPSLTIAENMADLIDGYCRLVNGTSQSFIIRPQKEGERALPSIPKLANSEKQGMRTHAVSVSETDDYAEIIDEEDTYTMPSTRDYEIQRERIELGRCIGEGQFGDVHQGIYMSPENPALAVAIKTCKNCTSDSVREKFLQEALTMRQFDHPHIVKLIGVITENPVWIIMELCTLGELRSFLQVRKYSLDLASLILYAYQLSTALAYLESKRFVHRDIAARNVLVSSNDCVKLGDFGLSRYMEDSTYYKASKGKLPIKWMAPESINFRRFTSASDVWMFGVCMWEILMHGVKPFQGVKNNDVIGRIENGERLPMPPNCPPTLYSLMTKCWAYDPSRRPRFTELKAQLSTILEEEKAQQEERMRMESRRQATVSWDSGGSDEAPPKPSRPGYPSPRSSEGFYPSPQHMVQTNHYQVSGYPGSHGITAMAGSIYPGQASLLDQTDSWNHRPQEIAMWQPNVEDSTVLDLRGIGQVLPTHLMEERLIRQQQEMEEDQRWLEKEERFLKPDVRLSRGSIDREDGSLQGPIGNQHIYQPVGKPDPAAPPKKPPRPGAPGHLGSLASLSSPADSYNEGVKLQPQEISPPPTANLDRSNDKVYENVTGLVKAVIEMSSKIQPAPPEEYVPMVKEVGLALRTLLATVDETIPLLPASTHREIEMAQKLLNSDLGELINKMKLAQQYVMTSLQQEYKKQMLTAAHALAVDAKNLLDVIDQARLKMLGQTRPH

[15] = Cmax in nude mouse at 30 mg/kg, po by LC-MS/MS analysis; type: ADME, organism-based; design: dose 30 mg/kg, route oral; conditions: in vivo; outline: as §2
Insulin receptor = Insulin receptor (Homo sapiens, UniProt P06213); assay: Inhibition of INSR
Insulin receptor, sequence (P06213 28-758 limits assumed): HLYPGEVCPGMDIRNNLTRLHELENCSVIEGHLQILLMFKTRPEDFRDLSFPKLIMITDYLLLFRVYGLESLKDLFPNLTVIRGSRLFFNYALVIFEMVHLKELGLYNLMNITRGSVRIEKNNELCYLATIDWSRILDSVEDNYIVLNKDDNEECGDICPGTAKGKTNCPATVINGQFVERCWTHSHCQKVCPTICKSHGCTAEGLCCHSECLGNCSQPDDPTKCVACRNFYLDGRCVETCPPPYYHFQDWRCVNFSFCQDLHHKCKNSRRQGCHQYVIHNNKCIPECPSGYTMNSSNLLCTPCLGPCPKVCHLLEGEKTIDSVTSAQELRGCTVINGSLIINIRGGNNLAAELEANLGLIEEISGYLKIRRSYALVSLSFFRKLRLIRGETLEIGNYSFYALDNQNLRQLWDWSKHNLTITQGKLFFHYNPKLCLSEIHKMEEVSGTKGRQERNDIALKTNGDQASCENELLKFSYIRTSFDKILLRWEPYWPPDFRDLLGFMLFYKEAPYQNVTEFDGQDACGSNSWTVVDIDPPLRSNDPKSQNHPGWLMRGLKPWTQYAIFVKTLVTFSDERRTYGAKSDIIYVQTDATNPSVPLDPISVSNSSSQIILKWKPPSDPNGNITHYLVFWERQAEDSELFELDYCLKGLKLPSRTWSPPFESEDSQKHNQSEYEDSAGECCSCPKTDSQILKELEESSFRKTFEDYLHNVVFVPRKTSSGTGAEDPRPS
Insulin receptor, sequence (P06213 763-1382 limits assumed): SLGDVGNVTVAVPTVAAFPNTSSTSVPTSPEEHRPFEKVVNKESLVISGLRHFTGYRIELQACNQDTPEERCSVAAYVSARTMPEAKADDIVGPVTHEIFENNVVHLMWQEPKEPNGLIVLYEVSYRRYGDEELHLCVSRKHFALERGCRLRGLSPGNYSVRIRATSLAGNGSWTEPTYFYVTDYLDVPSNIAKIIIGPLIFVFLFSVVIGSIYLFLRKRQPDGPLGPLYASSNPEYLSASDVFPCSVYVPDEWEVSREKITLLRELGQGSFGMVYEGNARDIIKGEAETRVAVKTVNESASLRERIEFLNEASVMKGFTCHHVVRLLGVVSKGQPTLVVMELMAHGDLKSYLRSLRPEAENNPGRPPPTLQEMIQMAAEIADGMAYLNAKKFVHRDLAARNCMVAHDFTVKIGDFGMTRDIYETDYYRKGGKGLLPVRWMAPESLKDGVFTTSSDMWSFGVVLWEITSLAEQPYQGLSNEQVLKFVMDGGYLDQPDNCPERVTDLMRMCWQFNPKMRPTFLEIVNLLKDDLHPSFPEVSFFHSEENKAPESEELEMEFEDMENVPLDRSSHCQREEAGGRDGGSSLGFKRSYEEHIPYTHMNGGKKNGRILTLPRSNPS

C32 = assay: Antiproliferative activity against human C32 cells assessed as cell growth inhibition; type: cell-based
DLD-1 = assay: Antiproliferative activity against human DLD1 cells assessed as cell growth inhibition; type: cell-based
[16] = Antiproliferative activity against human IGROV1/T8 cells assessed as cell growth inhibition; type: cell-based; conditions: IGROV-1
[17] = Antiproliferative activity against human COLO320DM cells assessed as cell growth inhibition; type: cell-based; conditions: COLO 320DM
[18] = Solubility of the compound in fasted state simulated intestinal fluid at 10 mM after 2 hrs by HPLC-UV analysis; type: physicochemical
Outline: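 Triplicate samples made from 10 mM DMSO stocks. DMSO evaporated (1 h), residue dissolved in FaSSIF and shaken 2 h. Solutions filtered, filtrate analysed by UV or HPLC-UV against a four-point calibration curve from the stocks. Result in µg/mL.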

[19] = Antiproliferative activity against human 10C9 cells assessed as cell growth inhibition; type: cell-based
[20] = Antiproliferative activity against human KPL4 cells assessed as cell growth inhibition; type: cell-based
[21] = target: Receptor-type tyrosine-protein kinase FLT3 (Homo sapiens, UniProt P36888); assay: Inhibition of FLT3
Receptor-type tyrosine-protein kinase FLT3, sequence (P36888 whole entry): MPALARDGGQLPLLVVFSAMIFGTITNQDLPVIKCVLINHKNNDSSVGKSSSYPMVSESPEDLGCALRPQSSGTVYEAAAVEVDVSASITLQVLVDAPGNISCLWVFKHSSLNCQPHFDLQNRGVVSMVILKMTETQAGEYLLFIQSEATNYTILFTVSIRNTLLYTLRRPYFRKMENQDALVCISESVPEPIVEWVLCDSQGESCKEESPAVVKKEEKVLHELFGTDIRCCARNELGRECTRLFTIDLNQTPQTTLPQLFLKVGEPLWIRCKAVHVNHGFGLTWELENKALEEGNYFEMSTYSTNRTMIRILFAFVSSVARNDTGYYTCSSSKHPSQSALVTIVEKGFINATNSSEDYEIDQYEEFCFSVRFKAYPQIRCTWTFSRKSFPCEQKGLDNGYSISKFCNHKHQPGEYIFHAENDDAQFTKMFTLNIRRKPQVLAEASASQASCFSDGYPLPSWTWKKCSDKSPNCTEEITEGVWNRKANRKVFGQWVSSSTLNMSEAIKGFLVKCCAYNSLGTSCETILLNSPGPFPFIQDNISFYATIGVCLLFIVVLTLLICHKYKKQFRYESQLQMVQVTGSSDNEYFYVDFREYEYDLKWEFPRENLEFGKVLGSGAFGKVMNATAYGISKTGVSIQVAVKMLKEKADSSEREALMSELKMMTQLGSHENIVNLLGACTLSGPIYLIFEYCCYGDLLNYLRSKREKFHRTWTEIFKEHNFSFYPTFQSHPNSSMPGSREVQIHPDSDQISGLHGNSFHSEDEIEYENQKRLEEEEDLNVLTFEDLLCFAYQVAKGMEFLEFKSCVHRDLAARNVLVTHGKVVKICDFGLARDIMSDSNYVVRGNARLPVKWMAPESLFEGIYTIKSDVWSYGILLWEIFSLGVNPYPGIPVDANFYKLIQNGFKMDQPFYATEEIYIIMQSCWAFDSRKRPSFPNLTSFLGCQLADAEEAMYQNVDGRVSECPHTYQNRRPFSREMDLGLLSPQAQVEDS

MDA-MB-231 = assay: Antiproliferative activity against human MDA-MB-231 cells assessed as cell growth inhibition; type: cell-based
MKN-45 = assay: Antiproliferative activity against human MKN45 cells assessed as cell growth inhibition; type: cell-based
[22] = target: Tyrosine-protein kinase Lck (Homo sapiens, UniProt P06239); assay: Inhibition of LCK
Tyrosine-protein kinase Lck, sequence (P06239 whole entry): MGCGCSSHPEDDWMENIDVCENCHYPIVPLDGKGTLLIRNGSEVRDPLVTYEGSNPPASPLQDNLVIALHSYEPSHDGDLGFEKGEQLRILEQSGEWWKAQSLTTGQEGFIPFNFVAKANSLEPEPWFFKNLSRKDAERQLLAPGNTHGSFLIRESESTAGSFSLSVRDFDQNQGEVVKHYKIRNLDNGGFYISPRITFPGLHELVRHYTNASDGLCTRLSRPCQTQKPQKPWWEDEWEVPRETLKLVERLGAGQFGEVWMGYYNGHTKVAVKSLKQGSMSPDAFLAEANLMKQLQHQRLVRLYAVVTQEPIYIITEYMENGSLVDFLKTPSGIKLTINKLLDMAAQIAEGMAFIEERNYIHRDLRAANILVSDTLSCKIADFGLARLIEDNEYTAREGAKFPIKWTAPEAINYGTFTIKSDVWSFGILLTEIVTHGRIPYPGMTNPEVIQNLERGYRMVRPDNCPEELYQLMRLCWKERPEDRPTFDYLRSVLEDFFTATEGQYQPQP

CAPAN-1 = assay: Antiproliferative activity against human Capan1 cells assessed as cell growth inhibition; type: cell-based
[23] = target: Tyrosine-protein kinase ABL1 (Homo sapiens, UniProt P00519); assay: Inhibition of ABL
Huh-7 = assay: Antiproliferative activity against human HuH7 cells assessed as cell growth inhibition; type: cell-based
[24] = Oral bioavailability in nude mouse at 10 mg/kg by LC-MS/MS analysis; type: ADME, organism-based; conditions: in vivo; outline: as §2

Protein-tyrosine kinase 6, sequence (Q13882 whole entry): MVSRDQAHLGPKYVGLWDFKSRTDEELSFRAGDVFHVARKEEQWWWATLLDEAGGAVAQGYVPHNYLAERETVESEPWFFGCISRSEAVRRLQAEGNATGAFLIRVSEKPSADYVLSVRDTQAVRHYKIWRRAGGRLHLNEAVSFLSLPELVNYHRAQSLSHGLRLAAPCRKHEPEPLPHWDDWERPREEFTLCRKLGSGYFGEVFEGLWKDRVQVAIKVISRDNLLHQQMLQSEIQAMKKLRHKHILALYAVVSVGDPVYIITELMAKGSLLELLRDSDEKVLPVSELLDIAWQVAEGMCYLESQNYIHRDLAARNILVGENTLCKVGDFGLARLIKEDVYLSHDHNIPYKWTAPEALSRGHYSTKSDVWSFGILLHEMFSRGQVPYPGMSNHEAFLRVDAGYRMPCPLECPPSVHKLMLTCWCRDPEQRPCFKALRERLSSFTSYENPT

| pIC50 [1] | pIC50 (BXPC-3) | pIC50 (T47D) | pIC50 (NCI-H441) | pIC50 (HCT-15) | pIC50 [2] | AUC(0-t) at 24 h [3] [ng·h/mL] | CL/F [6] [mL/min/kg] | pIC50 [8] | pIC50 (CCRF-CEM) | pIC50 (Calu-6 [10]) | pIC50 [11] | pIC50 [14] | pIC50 (Focal adhesion kinase 1) | Compound | pIC50 (HUVEC [5]) | pIC50 (CWR22R) | inhibition at 4 µM (HUVEC [7]) [%] | pIC50 (IGROV-1) | pIC50 (NCI-N87) | pIC50 [12] | also measured |
| --- | --- | --- | --- | --- | --- | --- | --- | --- | --- | --- | --- | --- | --- | --- | --- | --- | --- | --- | --- | --- | --- |
| < 4.30 | 4.57 | 5.35 | 4.60 | 4.70 | < 4.30 | 86400 | 5.8 | < 4.30 | 4.70 | 4.40 | < 4.30 | < 4.30 | < 4.30 | COc1ccc(C(=O)NC[C@@H](O)CO)cc1/C=C/c1ccc(Cl)cc1 | 6.32 | 5.07 | 38 | 6.04 | 4.28 | 4.52 | TGI (Calu-6 [4]): Active; TGI (Calu-6 [9]): Active; bioavailability [13]: 100%; Cmax [15]: 8270 ng/mL; pIC50 (Insulin receptor): < 4.30; pIC50 (C32): 4.42; pIC50 (DLD-1): 4.72; pIC50 [16]: 5.02; pIC50 [17]: 4.34; solubility at 2 h, 10000 µM [18]: 225 µg/mL (≈ 622 µM); pIC50 [19]: 4.42; pIC50 [20]: 5.31; pIC50 [21]: < 4.30; pIC50 (MDA-MB-231): 4.41; pIC50 (MKN-45): 5.24; pIC50 [22]: < 4.30; pIC50 (CAPAN-1): 4.33; pIC50 [23]: < 4.30; pIC50 (Huh-7): 4.54 |
| < 4.30 | 4.29 | 5.14 | 4.47 | 4.54 | < 4.30 | 90200 | 5.6 | < 4.30 | 4.52 | 4.27 | < 4.30 | < 4.30 | < 4.30 | COc1ccc(C(=O)NC[C@H](O)CO)cc1/C=C/c1ccc(Cl)cc1 | 6.60 | 4.68 | 41 | 5.85 | 4.28 | 4.52 | Cmax [15]: 9370 ng/mL; pIC50 (Insulin receptor): < 4.30; pIC50 (C32): 4.34; pIC50 (DLD-1): 4.55; pIC50 [16]: 4.92; pIC50 [17]: 4.21; solubility at 2 h, 10000 µM [18]: 263 µg/mL (≈ 727 µM); pIC50 [19]: 4.30; pIC50 [20]: 4.82; bioavailability [24]: 90%; pIC50 [21]: < 4.30; pIC50 (MDA-MB-231): 4.42; pIC50 (MKN-45): 4.59; pIC50 [22]: < 4.30; pIC50 (CAPAN-1): 4.17; pIC50 [23]: < 4.30; pIC50 (Huh-7): 4.57 |

Source: ChEMBL document CHEMBL1949587 (Bioorg Med Chem, 2012)
